B1: tRNA (parent)
chain: GUUCCGUUGGCGUAAUGGUAACGCGUCUCCCUCCUAAGGAGAAGACUGCGGGUUCGAGUCCCGUACGGAACG

Variants at the floor of the assay were thinned out.

Variants of B1 are the subject of the series. Briefly: yeast fitness relative to wild type (ratio to wild type); higher = fitter; tRNA-Arg(CCU), competitive growth, 37 C, YPD. Put shortly: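 Variants of the tRNA-Arg(CCU) gene were chemically synthesised with a 3% per-site mutation rate across 69 sites and placed at the native genomic locus in Saccharomyces cerevisiae. Six parallel replicates of the pooled strains were competed in YPD at 37°C for 24 hours, and gene amplicons from the start and end populations were read by 100-nucleotide paired-end sequencing. Darwinian fitness relative to wild type was derived from changes in genotype frequencies. Genotypes required ≥ 100 starting reads, and estimates < 0.5 were set to 0.5.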
With GUUCCGUCGGCGUAAUGGUAACGCGUCUCCCUCCUAAGGAGUAGACUGCGGGUUCGAGUCCAGUAUGGAACG, the yeast fitness was not above 0.5. Take GUUCCGUCGGCGUAAUGGUGACGCGUCUCCCUCGUAGGGAGAAAACUGCGGGUUCGAGUCCCGUACGGAACG: the yeast fitness was 0.627. Regarding GUUCCGUCGGCGUAAUGGUGACGCGUCUCCCUCCUAAGGAGAAGACUGCGGGUUCGAGUCGCGUACGGAACG, the yeast fitness was not above 0.5. The figure for GUUCCGUCGGCGUAAUGGUCACGCGUCUCCCUCCUAAGGAGAAGACUGCGAGUUCGAGUCCCGUACGGAACG is not above 0.5.

Consider GUUCCGUCGGCGUAUUGGUCACACGUCUCCCUCCUAAGGAGAAGACUGCCGGUUCGAGUCCCGUACGGAACG, for which the yeast fitness is not above 0.5. The figure for GUUCCGUCGGCGUCAUGGUAACGCGUCUCCCUACUAAGGAGAAGAAUGCGGGUUCGAGUCCCGUACGGAACG is not above 0.5; for GUUCCGUCGGCGUUAUGGUAACGCGUCUCCCUCCUAAGGAGAAGACUCCGGGUUCGAGUCCCGUACGGACCG it is not above 0.5. The result for GUUCCGUCGGCGUAAUGGUAACGCGUCUCCCUCCUAAGGAGUAGACUGCGGGUUCGAGUCCUGUCCGGAACG reads 0.534; that for GUUCCGUCGGCGUGAUGGUAACGCGUCUCCCACCUAAGGAGAAGACUGCGGGUUCGAGUCCCGUACGGAACG, 0.538; that for GUUCCGUCGGCGUGAUGGUAACGCGUCUCCCUCCUAAGGAGAAGACUGCGGGUUCGAGUCCCGUACGAAACG, 0.534. Turning to GUUCCGUAGGCGUAAUGGUAACGCGUCUCCCGCCUAGGGAGAAGACUGCGGGUUCGAGUCCCUUACGGAUCG, the yeast fitness was not above 0.5. The figure for GUUCCGUCGGCGUUAUGGUAACGCGUCUCACUCCUAAGGAGAAGACUGCGGGUUCGAGUCCCGUAUGGAGCG is 0.546. With GUUCCGUCGGCGUACUGGUAACGCGUCUCCCUCCUAAGGAGAAGACUGCGGGUUCGGGUCCCGUACGGCACG, the yeast fitness is not above 0.5. The figure for GUUCCGUCGGCGUCAUGAUAACGCGUCUCCUUCCUAAGGAGAAGGCUGCGGGUUCGAGUCCCGUACGGAACG is not above 0.5; for GUUCCGUCGGCGUACUGGUAACGCGUCUCCCUCCUAAGGAAAAGACUGCGGCUUCGAGUCCCGUACGGAACG it is not above 0.5. With GUUCCGUCGGCGUACUGGUAACGCGUCUCCAUCCUAAGGAGAAGACUGCGGGUUCGAGUCCCGUACGGAACG, the yeast fitness was not above 0.5. In the case of GUUCCGUCGGCGUUAUGGUAAGGCGUCUCUCUCCUAAGGAGAAGACUGCGGGUUCGAGUCCCGUACGGAACG, the yeast fitness is 0.581. For GUUCCGUCGGCGUAAUGGUAACGCGUCUCCCUCCUAAGGAGGAGACUGCGUGUUCGUGUCCCGUACGGAACG, the yeast fitness was not above 0.5. In the case of GUUCCGUCGGCGUAAUGGUAACGCGUCUCCCUCCUAAGGAGAUGACUGCCGGUUCGAGUCCCGUACGGAACG, the yeast fitness was not above 0.5. The result for GUUCCGUCGGCGUUAUGGUAAGGCGUCUCUCUCCUAAGGAGAAGACUGCGGGUUCGCGUCACGUACAGAACG reads not above 0.5; that for GUUCCGUCGGCGUAAUGGUAACGCGUCUCCCUCCUGAGGAGAAGACUGCGGGUUCGAGUCCCGUACGGAACG, 0.865. On to GUUCCGUCGGCGUUAUGGUAACGCGUCUCACUCCUAAGGAGAAGACUGCGGGUUCGAGUCUAGUACGGAGCG, for which the yeast fitness is 0.532. GUUCCGUCGGCGUCAUGGUAACGCGUCUCCCUACUAAGGAGAAGAAUGCGGGUUCGAGUCCCGUACAGAACG: the yeast fitness was not above 0.5. The figure for GUUCCGUCGGCGUAAUGGUAGCGCGUCUCCCUCCUAAGGAGGAGACUGCGGGUUCGAGUCCCGUACGGAACG is 0.675; for GUUCCGUAGGCGUAAUGGUAACGCGUCUCCCUCCUAAGGAGAAGACCGCGGGUUCGCGUCCCGCACGGAACG it is not above 0.5. The figure for GUUCCGUCGGCGUAAUGGUUUCGCGGCUCCAUCCUAAGGAGAAGACUGCGGGAUCGAGUCCCGUACGGCACG is not above 0.5; for GUUCCGUCGGCGUAAUGGUAACGCGUCUCCCUCCUAAGGAGGAGACUGCGGGUUCGAGUCCCGUACGGACCG it is not above 0.5; for GUUCCGUCGGCGUACUGGUAACGCGUCUCCCUCCUAAGGAGAAGCCUGCGGGUUCGAGUCCCGUACGGAACG it is 0.674.

With GUUCCGUCGGCGUAAUGGUAACGCGUCUCCCUCCUACGGAGAAGACUGCGGGUUCGAGUCCCGUACGGAACG, the yeast fitness was 0.892. The figure for GUUCCGUCGGCGUAUAGGUAACGCGACUCCCUCCUAAGGAGAAGACUGCGGGUUCGAAUCCCGUACGGAACG is not above 0.5; for GUUCCGUCGGCGUAUUGGUAACGCGUCUCCCUCCUAACAAGACGACUGCGGGUUCGAGUGCCGUCCGGAACG it is not above 0.5. Regarding GUUCCGUAGGCGUAAUGGUAACGCGUCUCCCUCCUAAGGAGAAGACAGCGGGUUCGAGUACCGUACGGAACG, the yeast fitness is not above 0.5.

With GUUCCGUCGGCGUAAUGGUAACGCGUCUCCCUCCUAAGGGGAAGACUGCGGGUUUGAGUCCCGUCCGGAACG, the yeast fitness was not above 0.5. The figure for GUUCCGUCGGCGUAAUGGUAUCGCGUCUCCCUCCUAAGGAGAAGACUGCGGGUUCGAGUCCCGUACCGUACG is not above 0.5. In the case of GUUCCGUCGGCGUAAUGGUAACGCGUCUCCCUCCUUAAGAGAAGACUGCGGGUUCGAGUCCCGUACGCAACG, the yeast fitness was not above 0.5. GUUCCGUCGGCGUAUUGGUAACGCGUCACCCUGCUAAGGAGAAGACUGCGGGUUCGAGUCCCGUACGGAACG: the yeast fitness is not above 0.5. The figure for GUUCCGUCGGCGUAAUGGUAACGCGUCUCCCUCCUAAGGAGGAGACUGCGGGUUCGAGUCCCGUACGAAACG is 0.63.

These data come from the RNAGym collection of RNA variant scans (doi:10.1126/science.aae0568).
